This is an account of results in ChEMBL document CHEMBL1153310, “New prostaglandin derivative for glaucoma treatment” (Bioorg Med Chem Lett, 2009).

The structures appear in SMILES notation.

For data set [1], the system named is Oryctolagus cuniculus. The experiment in a line: Increase in cGMP levels in aqueous humor of carbomer-induced glaucomatous pigmented rabbit at 0.005%, topical administration continuously for 5 days by radioimmunoassay. Format: functional, Aqueous humor of eyeball. A digest of the protocol: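 Aqueous humour taken after 5 days of daily topical instillation at 0.005%. Samples treated with 10% trichloroacetic acid and centrifuged. TCA extracted with 0.5 M tri-n-octylamine in 1,1,2-trichloro-1,2,2-trifluoroethane. cGMP quantified by radioimmunoassay using labelled cGMP.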

For data set [2], the system named is Oryctolagus cuniculus. In words: Increase in glutathione levels in aqueous humor of carbomer-induced glaucomatous pigmented rabbit at 0.005%, topical administration continuously for 5 days by fluorimetry. Format: functional, Aqueous humor of eyeball. The method, boiled down: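 Carbomer-glaucomatous rabbits given daily topical 0.005% instillation for 5 days. Aqueous humour centrifuged at 100.000g, 4 °C for 30 min. Supernatant diluted in phosphate-EDTA buffer and reacted with o-phthaldialdehyde (1 mg/ml) for 15 min at room temperature. Fluorescence read at ex 350/em 420 nm against a GSH standard curve, in pmol/ml.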

Data set [3] relates to Oryctolagus cuniculus. The experiment in a line: Effect on intraocular pressure in carbomer-induced glaucoma in New Zealand albino rabbit assessed as AUC at 0.005%, topical administration measured after 4 hrs. In kind it is functional, organism-based. Details: time < 4 hr. Conditions: Eye. The method, boiled down: (§1)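 Glaucoma induced by carbomer injection into the anterior chamber; IOP checked every 30 min over the first 3 h, then at least three times daily until stabilized at high levels. Drug instilled topically, once (single-dose) or daily for 5 days (repeated). IOP measured by Tono-Pen tonometer; single-dose readings at 30, 60, 120 and 240 min; AUC in mm Hg h.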

Data set [4] has as its system Oryctolagus cuniculus. The experiment in a line: Increase in glutathione levels in aqueous humor of normotensive pigmented rabbit at 0.005%, topical administration. Format: functional, Aqueous humor of eyeball. The method, boiled down:
(§2)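 Normotensive rabbits given a single topical instillation at one of three dose levels. Aqueous humour centrifuged at 100.000g, 4 °C for 30 min. Supernatant diluted in phosphate-EDTA buffer and reacted with o-phthaldialdehyde (1 mg/ml) for 15 min at room temperature. Fluorescence read at ex 350/em 420 nm, calibrated with a GSH standard curve.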

Data set [5] relates to Oryctolagus cuniculus. In words: Effect on intraocular pressure in carbomer-induced glaucoma in pigmented rabbit assessed as AUC at 0.005%, single topical administration measured over 4 hrs by tonometry. As to conditions: Eye.
Data set [6] concerns Oryctolagus cuniculus. The experiment in a line: Effect on intraocular pressure in carbomer-induced glaucoma in pigmented rabbit assessed as AUC at 0.005%, topical administration continuously for 5 days. In kind it is functional, organism-based. As to conditions: Eye. A digest of the protocol: as §1
Data set [7] deals with Oryctolagus cuniculus. In words: Reduction in intraocular pressure in carbomer-induced glaucoma in pigmented rabbit at 0.005%, topical administration continuously for 5 days. In kind it is functional, Eye. The method, boiled down:
as §1

Data set [8] relates to Oryctolagus cuniculus. In words: Reduction in intraocular pressure in carbomer-induced glaucoma in pigmented rabbit at 0.005%, topical administration continuously for 2 days. Format: functional, Eye. A digest of the protocol:
as §1

In data set [9] the test system is Oryctolagus cuniculus. In words: Reduction in intraocular pressure in carbomer-induced glaucoma in albino rabbit at 0.005%, topical administration measured after 60 mins. In kind it is functional, Eye. The method, boiled down:
as §1

Data set [10] relates to Oryctolagus cuniculus. The experiment in a line: Reduction in intraocular pressure in carbomer-induced glaucoma in pigmented rabbit at 0.005%, topical administration measured after 30 mins. Format: functional, Eye. A digest of the protocol:
as §1

For data set [11], the system named is Oryctolagus cuniculus. In words: Reduction in intraocular pressure in carbomer-induced glaucoma in pigmented rabbit at 0.005%, topical administration continuously for 3 days. In kind it is functional, Eye. The method, boiled down:
as §1

Data set [12] concerns Oryctolagus cuniculus. The experiment in a line: Reduction in intraocular pressure in carbomer-induced glaucoma in albino rabbit at 0.005%, topical administration measured after 120 mins. In kind it is functional, Eye. The method, boiled down: as §1
The subject of data set [13] is Oryctolagus cuniculus. The experiment in a line: Reduction in intraocular pressure in carbomer-induced glaucoma in pigmented rabbit at 0.005%, topical administration measured after 60 mins. In kind it is functional, Eye. The method, boiled down:
as §1

Data set [14] concerns Oryctolagus cuniculus. In words: Reduction in intraocular pressure in carbomer-induced glaucoma in pigmented rabbit at 0.005%, topical administration continuously for 4 days. In kind it is functional, Eye. The method, boiled down:
as §1

Data set [15] has as its system Oryctolagus cuniculus. In words: Reduction in intraocular pressure in carbomer-induced glaucoma in albino rabbit at 0.005%, topical administration continuously measured after […]. Format: functional, Eye. A digest of the protocol: as §1
For data set [16], the system named is Oryctolagus cuniculus. The experiment in a line: Reduction in intraocular pressure in carbomer-induced glaucoma in pigmented rabbit at 0.005%, topical administration for 1 day. In kind it is functional, Eye. The method, boiled down:
as §1

The test system of data set [17] is Oryctolagus cuniculus. The experiment in a line: Reduction in intraocular pressure in carbomer-induced glaucoma in albino rabbit at 0.005%, topical administration measured after 30 mins. In kind it is functional, Eye. A digest of the protocol: as §1
In data set [18] the test system is Oryctolagus cuniculus. In words: Reduction in intraocular pressure in carbomer-induced glaucoma in pigmented rabbit at 0.005%, topical administration measured after 240 mins. Format: functional, Eye. The method, boiled down:
as §1

Data set [19] concerns Oryctolagus cuniculus. In words: Reduction in intraocular pressure in carbomer-induced glaucoma in albino rabbit at 0.005%, topical administration measured after 240 mins. In kind it is functional, Eye. A digest of the protocol: as §1
Data set [20] deals with Oryctolagus cuniculus. In words: Reduction in intraocular pressure in carbomer-induced glaucoma in pigmented rabbit at 0.005%, topical administration measured after 120 mins. In kind it is functional, Eye. The method, boiled down:
as §1

For data set [21], the system named is Oryctolagus cuniculus. In words: Increase in glutathione levels in aqueous humor of normotensive pigmented rabbit at 0.008%, topical administration. In kind it is functional, Aqueous humor of eyeball. A digest of the protocol:
as §2

For data set [22], the species on record is Oryctolagus cuniculus. The experiment in a line: Toxicity in New Zealand albino rabbit assessed as tolerability at 0.008% by Draize test. Format: organism-based. As to conditions: in vivo. A digest of the protocol: (§3)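 Ocular tolerability scored by Draize test in New Zealand albino rabbits at three concentrations, compared with placebo.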
Data set [23] is filed under the species Oryctolagus cuniculus. The experiment in a line: Toxicity in New Zealand albino rabbit assessed as tolerability at 0.01% by Draize test. Format: organism-based. As to conditions: in vivo. A digest of the protocol: as §3
The species entered for data set [24] is Oryctolagus cuniculus. In words: Toxicity in New Zealand albino rabbit assessed as tolerability at 0.005% by Draize test. As to conditions: in vivo. In kind it is organism-based. The method, boiled down: as §3
Data set [25] relates to Oryctolagus cuniculus. In words: Reduction in intraocular pressure in carbomer-induced glaucoma in pigmented rabbit at 0.005%, topical administration continuously for 5 days relative to latanoprost. Further details: scale not given: the % may be the effect or the level left. Format: functional, Eye. The method, boiled down: as §1
Data set [26] relates to Oryctolagus cuniculus. In words: Reduction in intraocular pressure in carbomer-induced glaucoma in pigmented rabbit at 0.005%, single topical administration measured over 4 hrs relative to latanoprost. Further details: scale not given: the % may be the effect or the level left.
Data set [27] deals with Oryctolagus cuniculus. In words: Increase in glutathione levels in aqueous humor of normotensive pigmented rabbit at 0.01%, topical administration. Format: functional, Aqueous humor of eyeball. The method, boiled down:
as §2

For the molecule `CC(C)OC(=O)CCC/C=C\C[C@@H]1[C@@H](CC[C@@H](O)CCc2ccccc2)[C@H](O)C[C@@H]1O` [LATANOPROST], the Activity was found to be 71.8 fmol/mL in data set [1], 36.44 pmol/mL in data set [2] and 38.7 pmol/mL in [4]. In addition, the AUC in data set [3] was 119 mmHg.hr; in data set [5] it was 109 mmHg.hr; in [6] it was 2660 mmHg.hr.

Consider `Oc1ccc(-c2cc(=S)ss2)cc1`, for which the Activity in data set [7] came to 22 mmHg; in data set [8], 26 mmHg; in data set [9], 28 mmHg; in [1] it was 122 fmol/mL; in [10], 30 mmHg; in [2], 60.4 pmol/mL. The Activity stood at 23 mmHg in data set [11]; 26.2 mmHg in data set [12]; 29 mmHg in [13]; 58.3 pmol/mL in data set [4]; 22.2 mmHg in [14]; 25 mmHg in data set [15]. Besides, the Activity is on record as 26.7 mmHg in [16]; 29.5 mmHg in [17]; 23.5 mmHg in data set [18]; 25.2 mmHg in data set [19]; 26 mmHg in data set [20].

Take `O=C(CCC/C=C\C[C@@H]1[C@@H](CC[C@@H](O)CCc2ccccc2)[C@H](O)C[C@@H]1O)Oc1ccc(-c2cc(=S)ss2)cc1`: the Activity in data set [21] is 69.83 pmol/mL; in data set [1] it was 118 fmol/mL; in data set [2] it was 65.27 pmol/mL; in [22], “Non-toxic”; in [23], “Non-toxic”; in data set [24], “Non-toxic”. In addition, the Activity worked out at 60.04 pmol/mL in data set [4], 27% in [25], 30.8% in data set [26] and 82.89 pmol/mL in data set [27]. Moreover, the AUC was 106 mmHg.hr in [3], 75.2 mmHg.hr in data set [5] and 2090 mmHg.hr in data set [6].
